Measurements from different studies.
Compare with care: the assays were run in different laboratories. Values after ≈ are worked out from the molar mass of the structure shown.
Effect on: microbial growth

COC(=O)c1cc(-c2cccc(NC(=O)Nc3ccc(Cl)c(Cl)c3)c2)on1 — MIC (Mycobacteroides chelonae; broth dilution; ATCC35752; 48 h): > 64 µg/mL
CCCCCCCCCC(=O)N[C@@H](Cc1c[nH]c2ccccc12)C(=O)N[C@H](CC(N)=O)C(=O)N[C@@H](CC(=O)O)C(=O)N[C@@H]1C(=O)NCC(=O)N[C@@H](CCCN)C(=O)N[C@@H](CC(=O)O)C(=O)N[C@H](C)C(=O)N[C@@H](CC(=O)O)C(=O)NCC(=O)N[C@H](CO)C(=O)N[C@@H]([C@H](C)CC(=O)O)C(=O)N[C@@H](CC(=O)c2ccccc2N)C(=O)O[C@@H]1C — MIC (Enterococcus faecium; broth dilution; drug-resistant strain): 0.25 µg/mL (≈ 0.154 µM)
O=c1c2cc(Br)ccc2nc(/C=C/c2ccc([N+](=O)[O-])cc2)n1-c1cccc(O)c1 — MIC (Enterococcus faecium; broth dilution; NCTC7171): > 128 µg/mL
CCCCCC/C=C\CCCCCCCCCc1cc(O)cc(O)c1 — MIC (Enterococcus faecium; broth dilution; drug-resistant strain): 64 µg/mL (≈ 185 µM)
CCOC(=O)CON — MIC (Candida albicans; 28A): 32 µg/mL (≈ 269 µM)
O=c1c2ccccc2nc(Cc2ccccc2)n1-c1cccc(O)c1 — MIC (Enterococcus faecium; broth dilution; NCTC7171): 128 µg/mL (≈ 390 µM)
OC(Cn1cncn1)(Cn1cncn1)c1ccc(F)cc1F — MIC (Candida albicans; 28A): > 128 µg/mL
C=C(NC(=O)C(=C)NC(=O)c1csc(C2=N[C@@H]3c4csc(n4)[C@H]4NC(=O)c5csc(n5)[C@H]([C@](C)(O)[C@@H](C)O)NC(=O)[C@H]5CSC(=N5)/C(=C/C)NC(=O)[C@H]([C@@H](C)O)NC(=O)c5csc(n5)[C@]3(CC2)NC(=O)[C@H](C)NC(=O)C(=C)NC(=O)[C@H](C)NC(=O)[C@H]([C@@H](C)CC)N[C@@H]2C=Cc3c([C@H](C)O)cc(nc3[C@H]2O)C(=O)O[C@@H]4C)n1)C(N)=O — MIC (Enterococcus faecium): 0.12 µg/mL (≈ 0.0721 µM)
COC(=O)c1cc(-c2cccc(NC(=O)Nc3ccccc3)c2)on1 — MIC (Mycobacteroides chelonae; broth dilution; ATCC35752; 48 h): > 64 µg/mL
CN[C@H](CC(C)C)C(=O)N[C@H]1C(=O)N[C@@H](CC(N)=O)C(=O)N[C@H]2C(=O)N[C@H]3C(=O)N[C@H](C(=O)N[C@H](C(=O)O)c4cc(O)cc(O)c4-c4cc3ccc4O)[C@H](O)c3ccc(c(Cl)c3)Oc3cc2cc(c3O[C@@H]2O[C@H](CO)[C@@H](O)[C@H](O)[C@H]2O[C@H]2C[C@](C)(N)[C@H](O)[C@H](C)O2)Oc2ccc(cc2Cl)[C@H]1O — MIC (Enterococcus faecium; ATCCBAA2317 VRE; drug-resistant strain): 250 µg/mL (≈ 173 µM)
COC(=O)c1cc(-c2ccc(OC)c(NC(=O)Nc3ccc(Cl)c(Cl)c3)c2)on1 — MIC (Mycobacteroides chelonae; broth dilution; ATCC35752; 48 h): > 64 µg/mL
O=c1c2ccccc2nc(/C=C/c2ccc([N+](=O)[O-])cc2)n1-c1ccc(O)cc1 — MIC (Enterococcus faecium; broth dilution; NCTC7171): 64 µg/mL (≈ 166 µM)
COC(=O)c1cc(-c2cccc(NC(=O)Nc3ccccc3C)c2)on1 — MIC (Mycobacteroides chelonae; broth dilution; ATCC35752; 48 h): > 64 µg/mL
O=c1c2ccccc2nc(CCc2ccccc2)n1-c1cccc(O)c1 — MIC (Enterococcus faecium; broth dilution; NCTC7171): > 128 µg/mL
